# Source: ChEMBL document CHEMBL1629531, “Hydroxycoumarin derivatives: novel and potent α-glucosidase inhibitors” (J Med Chem, 2010)
# Activity calls are given as the source filed them. The calls are words filed in the database; no cut-off is given here.
# Legend:
# [1] = Inhibition of alpha-glucosidase at 200 uM using para-nitrophenyl substrate
# [2] = Inhibition of Aspergillus oryzae Beta-galactosidase at 400 uM
# Procedure, shortened: (§1)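 β-Galactosidase from Aspergillus oryzae (9.4 unit/mg solid) assayed by a modified literature method. Values are means of ≥3 determinations. NA means <20% inhibition at 400 μM. Maximum inhibition recorded at the top concentration tested (400 or 200 μM).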
# [3] = Inhibition of beta-glucosidase using salicin substrate
# Procedure, shortened: (§2)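 β-Glucosidase added to 1 mL mix of inhibitor, 5.0 mM salicin, 0.1 M NaAc-HAc pH 5.0, then reacted 10 min at 40 °C. Stopped with DNS reagent and developed 5 min in boiling water. Reducing sugar read at 540 nm against a glucose standard. Triplicates at five concentrations bracketing an estimated IC50. Maximum inhibition recorded at the top concentration tested (400 or 200 μM).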
# [4] = Inhibition of alpha-glucosidase using para-nitrophenyl substrate
# [5] = Inhibition of Aspergillus oryzae Beta-galactosidase; procedure, shortened: as §1
# [6] = Effect on secondary structure of alpha-glucosidase assessed as alpha-helix content at 0.3 uM at circular dichroism method
# Procedure, shortened: (§3)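 Yeast α-glucosidase secondary structure measured by far-UV CD (186-240 nm), protein 0.53-0.66 mg/mL, 0.1 cm quartz cuvette, 5 accumulations per spectrum. Spectra recorded after exposure to inhibitor and compared with enzyme alone. α-helix, β-sheet, β-turn and random fractions estimated by secondary-structure deconvolution.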
# [7] = Slow binding inhibition of alpha-glucosidase compound administered 1 hr at 37 degC before initiation of enzyme reaction using para-nitrophenyl substrate
# Procedure, shortened: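 Yeast α-glucosidase preincubated with inhibitor at 37 °C for 1 h before the reaction is started with PNP glycoside substrate.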
# [8] = Inhibition of beta-glucosidase at 200 uM using salicin substrate; procedure, shortened: as §2
# [9] = Effect on secondary structure of alpha-glucosidase assessed as beta-sheet content at 0.3 uM at circular dichroism method; procedure, shortened: as §3
# [10] = Effect on secondary structure of alpha-glucosidase assessed as random content at 0.3 uM at circular dichroism method; procedure, shortened: as §3
# [11] = Inhibition of Aspergillus oryzae Beta-galactosidase at 200 uM; procedure, shortened: as §1
# [12] = Effect on secondary structure of alpha-glucosidase assessed as alpha-helix content at 0.5 uM bt circular dichroism method; procedure, shortened: as §3
# [13] = Effect on secondary structure of alpha-glucosidase assessed as beta-turn content at 0.3 uM at circular dichroism method; procedure, shortened: as §3
# [14] = Effect on secondary structure of alpha-glucosidase assessed as beta-sheet content at 0.5 uM at circular dichroism method; procedure, shortened: as §3
# [15] = Inhibition of alpha-glucosidase using para-nitrophenyl substrate by dose responsive study
# [16] = Noncompetitive inhibition of alpha-glucosidase by Lineweaver-Burk plot
# Procedure, shortened: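 Yeast α-glucosidase (50 μL, 10 U/mL) preincubated with inhibitor at 37 °C for 1 h, then PNP glycoside substrate added at varying concentrations. Rate of PNP hydrolysis read at several inhibitor concentrations. Mode assigned from Lineweaver-Burk (1/rate vs 1/[substrate]) double-reciprocal plots. Ki taken from Dixon plot and averaged over the inhibitor concentrations.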
# [17] = Effect on secondary structure of alpha-glucosidase assessed as beta-turn content at 0.5 uM at circular dichroism method; procedure, shortened: as §3
# [18] = Inhibition of alpha-glucosidase compound administered simultaneously with para-nitrophenyl substrate
# Procedure, shortened: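 Yeast α-glucosidase assay with PNP glycoside substrate, inhibitor and substrate added together with no preincubation.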
# [19] = Effect on secondary structure of alpha-glucosidase assessed as random content at 0.5 uM at circular dichroism method; procedure, shortened: as §3
# [20] = Inhibition of beta-glucosidase at 400 uM using salicin substrate; procedure, shortened: as §2
smiles,measurement,setting,value
O=c1ccc2cc(O)c(O)cc2o1,inhibition,[1],< 20%
"Cc1cc(=O)oc2cc(O)cc(O)c12 [5,7-DIHYDROXY-4-METHYLCOUMARIN]",inhibition,[2],53.9%
same,IC50,[3]; read-out: IC50,45.4 µM
same,IC50,[4],64.6 µM
same,IC50,[5]; read-out: IC50,> 200 µM
O=c1oc2cc(O)ccc2c(O)c1-c1c(O)ccc(O)c1-c1c(O)c2ccc(O)cc2oc1=O,Activity,[6],33.4%
same,inhibition,[7],Active
same,inhibition,[8],23%
same,Activity,[9],23.8%
same,Activity,[10],29.4%
same,inhibition,[11],2%
same,Activity,[12],32.7%
same,Activity,[13],13.4%
same,Activity,[14],30%
same,inhibition,[15],Dose-dependent effect
same,Ki,[16],0.587 µM
same,Activity,[17],9.2%
same,IC50,[18],88.4 µM
same,IC50,[3]; read-out: IC50,> 200 µM
same,Activity,[19],28.1%
same,IC50,[4],0.86 µM
same,IC50,[5]; read-out: IC50,> 200 µM
Cc1cc(=O)oc2c(O)c(O)ccc12 [4-METHYLDAPHNETIN],IC50,[4],52.7 µM
Cc1cc(=O)oc2cc(O)c(O)cc12 [4-METHYLESCULETIN],IC50,[4],94.2 µM
COc1ccc2c(O)cc(=O)oc2c1,IC50,[4],96.1 µM
O=c1ccc2cc(O)ccc2o1,inhibition,[1],< 20%
COc1ccc2c(OC)cc(=O)oc2c1C,inhibition,[1],< 20%
O=c1c(-c2ccc(O)cc2)coc2cc(O)cc(O)c12 [GENISTEIN],IC50,[4],12.4 µM
O=c1oc2ccccc2cc1O [3-HYDROXYCOUMARIN],inhibition,[2],0%
same,IC50,[3],Not Active
same,IC50,[4],35.3 µM
same,IC50,[5],Not Active
OC[C@H]1NC[C@H](O)[C@@H](O)[C@@H]1O [DUVOGLUSTAT],IC50,[4],35.5 µM
Cc1c(O)ccc2c(O)cc(=O)oc12,inhibition,[2],0%
same,IC50,[3]; read-out: IC50,87.6 µM
same,IC50,[4],50.5 µM
same,IC50,[5],Not Active
COc1ccc2c(OC)cc(=O)oc2c1,IC50,[4],> 100 µM
O=c1cc(O)c2ccc(O)cc2o1,Activity,[6],47.1%
same,Activity,[9],5.3%
same,Activity,[10],29.4%
same,Activity,[12],37.1%
same,Activity,[13],18%
same,Activity,[14],7.4%
same,inhibition,[2],0%
same,Activity,[17],21.4%
same,IC50,[3]; read-out: IC50,> 400 µM
same,Activity,[19],34.1%
same,inhibition,[20],36.7%
same,IC50,[4],38.9 µM
same,IC50,[5],Not Active
Cc1cc(=O)oc2cc(O)ccc12 [HYMECROMONE],IC50,[4],56.2 µM
Cc1ccc2oc(=O)cc(O)c2c1,inhibition,[1],< 20%
